This passage reports inhibition, Activity and IC50 results from ChEMBL document CHEMBL4002622, “A tetramic acid derivative with protein tyrosine phosphatase 1B inhibitory activity and a new nortriterpene glycoside from the Indonesian marine sponge Petrosia sp” (Bioorg Med Chem Lett, 2017).

Experiment [1] has as its target T1, Tyrosine-protein phosphatase non-receptor type 1 (Homo sapiens) (UniProt P18031).
T1 sequence (whole entry): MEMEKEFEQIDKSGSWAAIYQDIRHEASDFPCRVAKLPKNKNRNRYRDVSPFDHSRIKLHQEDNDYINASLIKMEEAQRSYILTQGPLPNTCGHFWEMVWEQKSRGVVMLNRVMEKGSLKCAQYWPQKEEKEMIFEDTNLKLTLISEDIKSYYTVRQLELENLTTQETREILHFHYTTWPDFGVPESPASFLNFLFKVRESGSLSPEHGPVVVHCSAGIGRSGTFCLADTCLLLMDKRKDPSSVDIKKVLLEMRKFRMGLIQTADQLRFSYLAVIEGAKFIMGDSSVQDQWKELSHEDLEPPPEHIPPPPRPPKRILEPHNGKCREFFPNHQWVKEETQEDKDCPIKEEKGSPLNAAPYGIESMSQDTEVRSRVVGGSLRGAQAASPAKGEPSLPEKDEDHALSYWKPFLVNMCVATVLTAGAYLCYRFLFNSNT
Put plainly: Inhibition of PTP1B (unknown origin) at 15.2 to 16 uM using pNPP as substrate preincubated for 10 mins followed by substrate addition measured after 30 mins. In a few lines: (§1)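 Enzyme (0.5 μg/mL stock) in 50 mM citrate pH 6.0, 0.1 M NaCl, 1 mM DTT, 1 mM EDTA; sample added in CH3OH, preincubated 10 min at 37 °C. pNPP (4.0 mM stock) started reaction, 30 min at 37 °C, stopped with 10 M NaOH; p-nitrophenol read at 405 nm. Inhibition (%) = [1 − (sample − blank)/(control − blank)] × 100; oleanolic acid positive control.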

A further experiment concerns Huh-7. Put plainly: Cytotoxicity against human HuH7 cells assessed as decrease in cell viability after 72 hrs by WST1 assay. It counts as functional, cell-based. In a few lines: (§2)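 Seeded 1×10^4 cells per well, cultured overnight, then exposed to compound for 72 h; controls got 0.1% EtOH. Medium with WST-1 (0.5 mM WST-1, 0.02 mM 1-PMS) added, 60 min at 37 °C, absorbance 438 nm (reference 620 nm). Viability = treated absorbance/control absorbance × 100 (%).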

The subject of a further experiment is A549. Put plainly: Cytotoxicity against human A549 cells assessed as decrease in cell viability after 72 hrs by WST1 assay. It counts as functional, cell-based. The procedure, abridged:
as §2

Experiment [2] deals with T2, Tyrosine-protein phosphatase non-receptor type 1 (Homo sapiens, UniProt P18031).
T2 sequence (P18031 whole entry): T1 sequence (whole entry)
The experiment can be described thus: Inhibition of PTP1B (unknown origin) using pNPP as substrate preincubated for 10 mins followed by substrate addition measured after 30 mins. In a few lines:
as §1

The source made the active and inactive calls. The rule behind the calls is not given here.

With `CC(=O)N[C@H]1[C@H](O[C@@H]2CO[C@@H](O[C@H]3CC[C@]4(C)C5=C(CC[C@H]4C3(C)C)[C@@H]3CC[C@H]([C@H](C)CC(=O)CC(C)(C)O)[C@@]3(C)CC5)[C@H](O[C@@H]3O[C@H](CO[C@@H]4O[C@H](CO)[C@@H](O)[C@H](O)[C@H]4O[C@@H]4O[C@H](CO)[C@@H](O)[C@H](O)[C@H]4O)[C@@H](O)[C@H](O)[C@H]3NC(C)=O)[C@H]2O)O[C@H](CO)[C@H](O)[C@@H]1O`, in experiment [1], the inhibition entry is “inactive”. Also, the outcome in the experiment on Huh-7 and in the experiment on A549 was inactive.

Take `CCCCCCCC(C)CCC/C(O)=C1\C(=O)C(C)N(C)C1=O` (stereo not drawn) [MELOPHLIN C]: half-maximal inhibition in experiment [2] (IC50) required 14.6 µM.

On to `CC(=O)N[C@H]1[C@H](O[C@@H]2CO[C@@H](O[C@H]3CC[C@]4(C)C5=C(CC[C@H]4C3(C)C)[C@@H]3CC[C@H]([C@H](C)CC(=O)C=C(C)C)[C@@]3(C)CC5)[C@H](O[C@@H]3O[C@H](CO[C@@H]4O[C@H](CO)[C@@H](O)[C@H](O)[C@H]4O[C@@H]4O[C@H](CO)[C@@H](O)[C@H](O)[C@H]4O)[C@@H](O)[C@H](O)[C@H]3NC(C)=O)[C@H]2O)O[C@H](CO)[C@H](O)[C@@H]1O`, for which the inhibition entry in experiment [1] was “inactive”. The outcome in the experiment on Huh-7 and with A549 was inactive.

Regarding `CC(=O)C[C@@H](C)[C@H]1CC[C@H]2C3=C(CC[C@]12C)[C@@]1(C)CC[C@H](O[C@@H]2OC[C@@H](O[C@@H]4O[C@H](CO)[C@H](O)[C@H](O)[C@H]4NC(C)=O)[C@H](O)[C@H]2O[C@@H]2O[C@H](CO[C@@H]4O[C@H](CO)[C@@H](O)[C@H](O)[C@H]4O[C@@H]4O[C@H](CO)[C@@H](O)[C@H](O)[C@H]4O)[C@@H](O)[C@H](O)[C@H]2NC(C)=O)C(C)(C)[C@@H]1CC3`, the inhibition entry in experiment [1] is “inactive”. The result in the experiment with Huh-7 and in the experiment with A549 was inactive.

Take `CC(=O)N[C@H]1[C@H](O[C@@H]2CO[C@@H](O[C@H]3CC[C@@]4(C)[C@@H](CCC5=C6[C@@H](O)C[C@H]([C@H](C)CC(=O)C=C(C)C)[C@@]6(C)CC[C@@]54O)C3(C)C)[C@H](O[C@@H]3O[C@H](CO[C@@H]4O[C@H](CO)[C@@H](O)[C@H](O)[C@H]4O[C@@H]4O[C@H](CO)[C@@H](O)[C@H](O)[C@H]4O)[C@@H](O)[C@H](O)[C@H]3NC(C)=O)[C@H]2O)O[C@H](CO)[C@H](O)[C@@H]1O`: the inhibition entry in experiment [1] was “inactive”. The result in the experiment with Huh-7 and in the experiment on A549 was inactive.
